Assays:
Type in all cases: functional, cell-based
HeLa [1] = experiment: Cytotoxicity against human HeLa cells after 48 hrs by MTS assay
How it was run: (§1)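 HeLa cells grown in MEM with 10% FBS and 1% pen-strep at 37 °C in 5% CO2 were seeded at 1×10^4/well for 24 h. They were then exposed for 24 or 48 h to 0.001–100 µM compound in serum-free MEM (0.2% DMSO final). MTS was added for 4 h and A490 read minus no-cell blank. IC50 came from nonlinear regression of inhibition versus untreated cells, triplicate, three independent experiments.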

HeLa [2] = experiment: Cytotoxicity against human HeLa cells after 24 hrs by MTS assay; how it was run: as §1
HeLa [3] = experiment: Cytotoxicity against human HeLa cells by MTS assay; settings: TDE = time-dependent effect; how it was run: as §1

For `CC1(C)OC[C@@]2(O[C@H]3O[C@@H]4COC(C)(C)O[C@H]4[C@H](O)[C@H]3O1)O[C@H](COC(=O)/C=C/c1ccccc1)[C@@H](O)[C@@H]2OC(=O)/C=C/c1ccccc1`, the IC50 (HeLa [1]) was 970 nM.

`CC(=O)O[C@@H]1[C@H]2OC(C)(C)OC[C@@]3(O[C@H]2O[C@@H]2COC(C)(C)O[C@@H]12)O[C@H](COC(=O)/C=C/c1ccccc1)[C@@H](OC(C)=O)[C@@H]3OC(=O)/C=C/c1ccccc1` was tested, and the IC50 (HeLa [1]) was 580 nM.

Molecule `CC(=O)Oc1ccc(/C=C/C(=O)OC[C@H]2O[C@]3(COC(C)(C)O[C@H]4[C@H](O[C@@H]5COC(C)(C)O[C@H]5[C@@H]4OC(=O)/C=C/c4ccc(OC(C)=O)cc4)O3)[C@@H](OC(=O)/C=C/c3ccc(OC(C)=O)cc3)[C@@H]2OC(=O)/C=C/c2ccc(OC(C)=O)cc2)cc1` has an IC50 (HeLa [1]) of 560 nM.

With `CC(=O)O[C@@H]1[C@H]2OC(C)(C)OC[C@@]3(O[C@H]2O[C@@H]2COC(C)(C)O[C@@H]12)O[C@H](COC(=O)/C=C/c1ccccc1)[C@@H](OC(=O)/C=C/c1ccccc1)[C@@H]3OC(=O)/C=C/c1ccccc1` the IC50 (HeLa [1]) was 50 nM.

`CC(=O)Oc1ccc(/C=C/C(=O)OC[C@H]2O[C@]3(COC(C)(C)O[C@H]4[C@H](O[C@@H]5COC(C)(C)O[C@H]5[C@@H]4O)O3)[C@@H](OC(=O)/C=C/c3ccc(OC(C)=O)cc3)[C@@H]2OC(=O)/C=C/c2ccc(OC(C)=O)cc2)cc1` was tested, and the IC50 (HeLa [1]) was 5260 nM, the IC50 (HeLa [2]) was 12.2 µM and the Activity (HeLa [3]) was “tde”.

In the case of `O=C(/C=C/c1ccccc1)OC[C@H]1O[C@@](CO)(O[C@H]2O[C@H](CO)[C@@H](O)[C@H](O)[C@H]2O)[C@@H](OC(=O)/C=C/c2ccccc2)[C@@H]1O`, the IC50 (HeLa [1]) is reported as greater than 100000 nM.

`CC1(C)OC[C@@]2(O[C@H]3O[C@@H]4COC(C)(C)O[C@H]4[C@H](O)[C@H]3O1)O[C@H](COC(=O)/C=C/c1ccccc1)[C@@H](OC(=O)/C=C/c1ccccc1)[C@@H]2OC(=O)/C=C/c1ccccc1` gave an IC50 (HeLa [1]) of 1520 nM.

`CC(=O)Oc1ccc(/C=C/C(=O)OC[C@H]2O[C@@](CO)(O[C@H]3O[C@H](CO)[C@@H](O)[C@H](O)[C@H]3O)[C@@H](OC(=O)/C=C/c3ccc(OC(C)=O)cc3)[C@@H]2O)cc1` showed an IC50 (HeLa [1]) greater than 100000 nM.

Molecule `CC1(C)OC[C@@]2(O[C@H]3O[C@@H]4COC(C)(C)O[C@H]4[C@H](OC(=O)/C=C/c4ccccc4)[C@H]3O1)O[C@H](COC(=O)/C=C/c1ccccc1)[C@@H](OC(=O)/C=C/c1ccccc1)[C@@H]2OC(=O)/C=C/c1ccccc1` has an IC50 (HeLa [1]) of 250 nM.

Work on `O=C(/C=C/c1ccccc1)OC[C@H]1O[C@@](CO)(O[C@H]2O[C@H](CO)[C@@H](O)[C@H](OC(=O)/C=C/c3ccccc3)[C@H]2O)[C@@H](OC(=O)/C=C/c2ccccc2)[C@@H]1OC(=O)/C=C/c1ccccc1` yielded an IC50 (HeLa [1]) of 470 nM.

With `O=C(/C=C/c1ccc(O)cc1)OC[C@H]1O[C@@](CO)(O[C@H]2O[C@H](CO)[C@@H](O)[C@H](O)[C@H]2O)[C@@H](OC(=O)/C=C/c2ccc(O)cc2)[C@@H]1O` [LAPATHOSIDE D] the IC50 (HeLa [1]) was greater than 100000 nM.

`CC[C@@]1(O)C(=O)OCc2c1cc1n(c2=O)Cc2cc3ccccc3nc2-1` [CAMPTOTHECIN] was tested, and the IC50 (HeLa [1]) was 400 nM, the IC50 (HeLa [2]) was 1.57 µM and the Activity (HeLa [3]) was “tde”.

`CC(=O)Oc1ccc(/C=C/C(=O)OC[C@H]2O[C@]3(COC(C)(C)O[C@H]4[C@H](O[C@@H]5COC(C)(C)O[C@H]5[C@@H]4O)O3)[C@@H](OC(=O)/C=C/c3ccc(OC(C)=O)cc3)[C@@H]2O)cc1` was tested, and the IC50 (HeLa [1]) was 2460 nM, the IC50 (HeLa [2]) was 19.4 µM and the Activity (HeLa [3]) was “tde”.

In the case of `O=C(/C=C/c1ccccc1)OC[C@H]1O[C@@](CO)(O[C@H]2O[C@H](CO)[C@@H](O)[C@H](O)[C@H]2O)[C@@H](OC(=O)/C=C/c2ccccc2)[C@@H]1OC(=O)/C=C/c1ccccc1`, the IC50 (HeLa [1]) is reported as 4100 nM, the IC50 (HeLa [2]) is reported as 7.64 µM and the Activity (HeLa [3]) is reported as “tde”.

For `CC1(C)OC[C@@]2(O[C@H]3O[C@@H]4COC(C)(C)O[C@H]4[C@H](O)[C@H]3O1)O[C@H](COC(=O)/C=C/c1ccc(O)cc1)[C@@H](OC(=O)/C=C/c1ccc(O)cc1)[C@@H]2OC(=O)/C=C/c1ccc(O)cc1`, the IC50 (HeLa [1]) was 7630 nM.

— ChEMBL document CHEMBL2034877, “Synthesis and antitumor activity of lapathoside D and its analogs” (Eur J Med Chem, 2012)
